# Laboratory results published in ChEMBL document CHEMBL1151705, “Novel azalides derived from 16-membered macrolides. Part II: Isolation of the linear 9-formylcarboxylic acid and its sequential macrocyclization with an amino alcohol or an azidoamine” (2008).
# Assays:
# Streptococcus pneumoniae [1] = test: Antimicrobial activity against Streptococcus pneumoniae 9 expressing mefA after 20 hrs by agar dilution method; type: functional
# Method in brief: (§1)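 Streptococci, H. influenzae and M. catarrhalis were precultured on blood agar plates. Suspensions of about 10⁶ CFU/ml were inoculated onto sensitivity disk agar supplemented with 5% horse blood and incubated at 37 °C for 20 h. MIC was read as the lowest drug concentration with no visible growth.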
# Streptococcus pyogenes [2] = test: Antimicrobial activity against drug-susceptible Streptococcus pyogenes 1 after 20 hrs by agar dilution method; type: functional; method in brief: as §1
# Streptococcus pyogenes [3] = test: Antimicrobial activity against Streptococcus pyogenes 3 expressing mefA after 20 hrs by agar dilution method; type: functional; method in brief: as §1
# Moraxella catarrhalis [4] = test: Antimicrobial activity against drug-susceptible Moraxella catarrhalis 1 after 20 hrs by agar dilution method; type: functional; method in brief: as §1
# Moraxella catarrhalis [5] = test: Antimicrobial activity against drug-susceptible Moraxella catarrhalis 2 after 20 hrs by agar dilution method; type: functional; method in brief: as §1
# Haemophilus influenzae [6] = test: Antimicrobial activity against drug-susceptible Haemophilus influenzae 1 after 20 hrs by agar dilution method; type: functional; method in brief: as §1
# Haemophilus influenzae [7] = test: Antimicrobial activity against drug-susceptible Haemophilus influenzae 2 after 20 hrs by agar dilution method; type: functional; method in brief: as §1
# Haemophilus influenzae [8] = test: Antimicrobial activity against drug-susceptible Haemophilus influenzae 4 after 20 hrs by agar dilution method; type: functional; method in brief: as §1
# Staphylococcus aureus [9] = test: Antimicrobial activity against drug-susceptible Staphylococcus aureus 209P JC-1 after 20 hrs by agar dilution method; type: functional
# Method in brief: (§2)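 Agar dilution MIC. S. aureus seed culture was grown in sensitivity test broth. Cell suspension (about 10⁶ CFU/ml) was inoculated onto sensitivity disk agar with 5% horse blood and incubated at 37 °C for 20 h. MIC was the lowest drug concentration that prevented visible growth.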
# Staphylococcus aureus [10] = test: Antimicrobial activity against drug-susceptible Staphylococcus aureus 2 after 20 hrs by agar dilution method; type: functional; method in brief: as §2
# Staphylococcus aureus [11] = test: Antimicrobial activity against drug-susceptible Staphylococcus aureus 3 after 20 hrs by agar dilution method; type: functional; method in brief: as §2
# Staphylococcus aureus [12] = test: Antimicrobial activity against Staphylococcus aureus 5 expressing inducible ermB after 20 hrs by agar dilution method; type: functional; method in brief: as §2
# Streptococcus pneumoniae [13] = test: Antimicrobial activity against drug-susceptible Streptococcus pneumoniae DP1 Type1 after 20 hrs by agar dilution method; type: functional; method in brief: as §1
# Streptococcus pneumoniae [14] = test: Antimicrobial activity against drug-susceptible Streptococcus pneumoniae 2 after 20 hrs by agar dilution method; type: functional; method in brief: as §1
# Staphylococcus aureus [15] = test: Antimicrobial activity against Staphylococcus aureus 6 expressing inducible ermC after 20 hrs by agar dilution method
# Streptococcus pneumoniae [16] = test: Antimicrobial activity against Streptococcus pneumoniae 8 expressing inducible ermB after 20 hrs by agar dilution method; type: functional; method in brief: as §1
# Streptococcus pneumoniae [17] = test: Antimicrobial activity against Streptococcus pneumoniae 10 expressing mefA after 20 hrs by agar dilution method; type: functional; method in brief: as §1
# Haemophilus influenzae [18] = test: Antimicrobial activity against drug-susceptible Haemophilus influenzae 3 after 20 hrs by agar dilution method; type: functional; method in brief: as §1
# Streptococcus pneumoniae [19] = test: Antimicrobial activity against drug-susceptible Streptococcus pneumoniae 3 after 20 hrs by agar dilution method; type: functional; method in brief: as §1
# Streptococcus pneumoniae [20] = test: Antimicrobial activity against Streptococcus pneumoniae 7 expressing inducible ermB after 20 hrs by agar dilution method; type: functional; method in brief: as §1
# Streptococcus pyogenes [21] = test: Antimicrobial activity against Streptococcus pyogenes 2 constitutively expressing ermB after 20 hrs by agar dilution method; type: functional; method in brief: as §1
# Staphylococcus aureus [22] = test: Antimicrobial activity against Staphylococcus aureus 4 constitutively expressing ermA after 20 hrs by agar dilution method; type: functional; method in brief: as §2
# Streptococcus pneumoniae [23] = test: Antimicrobial activity against Streptococcus pneumoniae 4 constitutively expressing ermB after 20 hrs by agar dilution method; type: functional; conditions: Streptococcus pneumoniae, 20 h; read-out: MIC; method in brief: as §1
# Streptococcus pneumoniae [24] = test: Antimicrobial activity against Streptococcus pneumoniae 5 constitutively expressing ermB/mefA after 20 hrs by agar dilution method; type: functional; conditions: Streptococcus pneumoniae, 20 h; read-out: MIC; method in brief: as §1
# Streptococcus pneumoniae [25] = test: Antimicrobial activity against Streptococcus pneumoniae 6 constitutively expressing ermB after 20 hrs by agar dilution method; type: functional; conditions: Streptococcus pneumoniae, 20 h; read-out: MIC; method in brief: as §1
# Staphylococcus aureus [26] = test: Antimicrobial activity against Staphylococcus aureus 6 expressing inducible ermB after 20 hrs by agar dilution method; type: functional; method in brief: as §2
# [27] = Moraxella catarrhalis, 20 h, read-out: MIC
# [28] = Haemophilus influenzae, 20 h, read-out: MIC
# [29] = Staphylococcus aureus, 20 h, read-out: MIC
# [30] = Streptococcus pneumoniae, 20 h, read-out: MIC
Compound,MIC (Streptococcus pneumoniae [1]),MIC (Streptococcus pyogenes [2]),MIC (Streptococcus pyogenes [3]),MIC (Moraxella catarrhalis [4]),MIC (Moraxella catarrhalis [5]),MIC (Haemophilus influenzae [6]),MIC (Haemophilus influenzae [7]),MIC (Haemophilus influenzae [8]),MIC (Staphylococcus aureus [9]),MIC (Staphylococcus aureus [10]),MIC (Staphylococcus aureus [11]),MIC (Staphylococcus aureus [12]),MIC (Streptococcus pneumoniae [13]),MIC (Streptococcus pneumoniae [14]),MIC (Staphylococcus aureus [15]),MIC (Streptococcus pneumoniae [16]),MIC (Streptococcus pneumoniae [17]),MIC (Haemophilus influenzae [18]),MIC (Streptococcus pneumoniae [19]),MIC (Streptococcus pneumoniae [20]),also measured
CCOC(=O)[C@H]1[C@H](C)O[C@@H](O[C@H]2[C@H](N(C)C)[C@@H](O)[C@H](O[C@H]3[C@@H](CC=O)C[C@@H](C)[C@@H](O)CN(C)CCC(C/C=C/c4ccnc5ccccc45)NC(=O)C[C@@H](OC(=O)CC)[C@@H]3OC)O[C@@H]2C)C[C@@]1(C)O (stereo in doubt),0.5 µg/mL,0.5 µg/mL,2 µg/mL,8 µg/mL,4 µg/mL,64 µg/mL,4 µg/mL,16 µg/mL,4 µg/mL,8 µg/mL,2 µg/mL,2 µg/mL,0.25 µg/mL,0.25 µg/mL,4 µg/mL,,,,,,
CCOC(=O)[C@H]1[C@H](C)O[C@@H](O[C@H]2[C@H](N(C)C)[C@@H](O)[C@H](O[C@H]3[C@@H](CC=O)C[C@@H](C)[C@@H](O)CN(C)CCC(/C=C/Cc4ccnc5ccccc45)NC(=O)C[C@@H](OC(=O)CC)[C@@H]3OC)O[C@@H]2C)C[C@@]1(C)O (stereo in doubt),0.25 µg/mL,0.5 µg/mL,2 µg/mL,4 µg/mL,4 µg/mL,32 µg/mL,1 µg/mL,16 µg/mL,2 µg/mL,4 µg/mL,1 µg/mL,2 µg/mL,0.13 µg/mL,0.25 µg/mL,2 µg/mL,64 µg/mL,0.25 µg/mL,8 µg/mL,0.25 µg/mL,64 µg/mL,
CCOC(=O)[C@H]1[C@H](C)O[C@@H](O[C@H]2[C@H](N(C)C)[C@@H](O)[C@H](O[C@H]3[C@@H](CC=O)C[C@@H](C)[C@@H](O)CN(C)CC(/C=C/Cc4cnc5ccccc5c4)CCOC(=O)C[C@@H](OC(=O)CC)[C@@H]3OC)O[C@@H]2C)C[C@@]1(C)O (stereo in doubt; form 1),0.015 µg/mL,0.03 µg/mL,0.13 µg/mL,,,,,4 µg/mL,,,,,,,,1 µg/mL,0.015 µg/mL,,,1 µg/mL,"MIC (Streptococcus pyogenes [21]): > 128 µg/mL; MIC (Moraxella catarrhalis [4]; [27]): 1 µg/mL; MIC (Moraxella catarrhalis [5]; [27]): 1 µg/mL; MIC (Haemophilus influenzae [6]; [28]): 32 µg/mL; MIC (Haemophilus influenzae [7]; [28]): 2 µg/mL; MIC (Haemophilus influenzae [18]; [28]): 8 µg/mL; MIC (Staphylococcus aureus [9]; Staphylococcus aureus, 209P, 20 h, read-out: MIC): 0.13 µg/mL; MIC (Staphylococcus aureus [10]; [29]): 0.25 µg/mL; MIC (Staphylococcus aureus [11]; [29]): 0.13 µg/mL; MIC (Staphylococcus aureus [22]): > 128 µg/mL; MIC (Staphylococcus aureus [12]; [29]): 0.13 µg/mL; MIC (Streptococcus pneumoniae [13]; [30]): < 0.008 µg/mL; MIC (Streptococcus pneumoniae [14]; [30]): 0.03 µg/mL; MIC (Streptococcus pneumoniae [19]; [30]): 0.015 µg/mL; MIC (Streptococcus pneumoniae [23]): 128 µg/mL; MIC (Streptococcus pneumoniae [24]): 128 µg/mL; MIC (Streptococcus pneumoniae [25]): 128 µg/mL; MIC (Staphylococcus aureus [26]): 0.25 µg/mL"
CCOC(=O)[C@H]1[C@H](C)O[C@@H](O[C@H]2[C@H](N(C)C)[C@@H](O)[C@H](O[C@H]3[C@@H](CC=O)C[C@@H](C)[C@@H](O)CN(CCCCc4ccccc4)CCC(C)NC(=O)C[C@@H](OC(=O)CC)[C@@H]3OC)O[C@@H]2C)C[C@@]1(C)OC(C)=O (stereo in doubt; form 2),,0.06 µg/mL,0.25 µg/mL,0.13 µg/mL,0.25 µg/mL,32 µg/mL,1 µg/mL,8 µg/mL,0.25 µg/mL,1 µg/mL,0.25 µg/mL,0.25 µg/mL,0.13 µg/mL,0.25 µg/mL,0.5 µg/mL,32 µg/mL,,8 µg/mL,,32 µg/mL,
CCOC(=O)[C@H]1[C@H](C)O[C@@H](O[C@H]2[C@H](N(C)C)[C@@H](O)[C@H](O[C@H]3[C@@H](CC=O)C[C@@H](C)[C@@H](O)CN(C)CC(/C=C/Cc4ccnc5ccccc45)CCOC(=O)C[C@@H](OC(=O)CC)[C@@H]3OC)O[C@@H]2C)C[C@@]1(C)O (stereo in doubt; form 2),0.06 µg/mL,0.13 µg/mL,0.25 µg/mL,2 µg/mL,2 µg/mL,32 µg/mL,,16 µg/mL,0.25 µg/mL,1 µg/mL,0.25 µg/mL,0.25 µg/mL,0.03 µg/mL,0.06 µg/mL,0.5 µg/mL,128 µg/mL,0.06 µg/mL,16 µg/mL,,128 µg/mL,MIC (Haemophilus influenzae [7]; [28]): 4 µg/mL
CCOC(=O)[C@H]1[C@H](C)O[C@@H](O[C@H]2[C@H](N(C)C)[C@@H](O)[C@H](O[C@H]3[C@@H](CC=O)C[C@@H](C)[C@@H](O)CN(C)CCC(CCCc4ccnc5ccccc45)NC(=O)C[C@@H](OC(=O)CC)[C@@H]3OC)O[C@@H]2C)C[C@@]1(C)O (stereo in doubt; form 2),0.25 µg/mL,0.5 µg/mL,2 µg/mL,8 µg/mL,8 µg/mL,64 µg/mL,2 µg/mL,8 µg/mL,4 µg/mL,8 µg/mL,2 µg/mL,4 µg/mL,0.13 µg/mL,0.25 µg/mL,4 µg/mL,64 µg/mL,0.25 µg/mL,16 µg/mL,0.25 µg/mL,64 µg/mL,
